Assays:
[1] = In vitro reversibility ratio in U937 cells; assay type: functional, U-937
Method in brief: (§1)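 Human histiocytic lymphoma U937 cells, read by flow cytometry. Scores whether a complete mitotic block is maintained 10 h after drug washout.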

P388 = test: Fold resistance calculated as the inhibition concentration ratio between retrovirally transformed murine P388/VMDRC.04 and parental P388 cells; assay type: functional
Method in brief: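 Readout of P-glycoprotein (PgP) susceptibility: IC50 in the retrovirally transformed P388/VMDRC.04 line divided by IC50 in parental P388 cells, giving fold resistance.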

U-937 [2] = test: In vitro inhibitory concentration required to inhibit the growth of U937 cells was determined at 0 hr by mitotic block reversibility assay; assay type: functional; settings: Homo sapiens, U-937, 0 h
U-937 [3] = test: In vitro inhibitory concentration required to inhibit the growth of U937 cells was determined at 10 hr by mitotic block reversibility assay; assay type: functional; settings: Homo sapiens, U-937, 10 h; method in brief: as §1
DLD-1 = test: In vitro inhibitory concentration required to inhibit the growth of DLD-1 cells under continuous exposure conditions for 3-4 days; assay type: functional, cell-based; settings: Homo sapiens
Method in brief: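 Human colon cancer DLD-1 cells grown under continuous drug exposure for 3–4 days. Growth inhibition measured and IC50 reported ± SEM, n = number of experiments.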

| Structure (SMILES) | Reversibility ratio [1] | FR (P388) | IC99 (U-937 [2]) [µM] | IC99 (U-937 [3]) [µM] | IC50 (DLD-1) [nM] |
| --- | --- | --- | --- | --- | --- |
| C=C1C[C@@H]2CC[C@@]34C[C@@H]5O[C@@H]6C(O[C@H]7CC[C@H](CC(=O)C[C@@H]8[C@@H](OC)[C@@H](C[C@H](O)CN=[N+]=[N-])O[C@H]8C[C@H]8O[C@@H](CC[C@@H]1O2)C[C@@H](C)C8=C)O[C@@H]7[C@@H]6O3)[C@H]5O4 | 10 | 1.9 | 0.003 | 0.03 | 0.53 |
| C=C1C[C@@H]2CC[C@@]34C[C@@H]5O[C@@H]6C(O[C@H]7CC[C@H](CC(=O)C[C@@H]8[C@@H](OC)[C@@H](C[C@H](O)CO)O[C@H]8C[C@H]8O[C@@H](CC[C@@H]1O2)C[C@@H](C)C8=C)O[C@@H]7[C@@H]6O3)[C@H]5O4 | 13 | 9.7 | 0.003 | 0.038 | 1 |
| C=C1C[C@@H]2CC[C@@]34C[C@@H]5O[C@@H]6C(O[C@H]7CC[C@H](CC(=O)C[C@@H]8[C@@H](OC)[C@@H](CCO)O[C@H]8C[C@H]8O[C@@H](CC[C@@H]1O2)C[C@@H](C)C8=C)O[C@@H]7[C@@H]6O3)[C@H]5O4 | 33 | 8.5 | 0.003 | 0.1 | 0.66 |
| C=C1C[C@@H]2CC[C@@]34C[C@@H]5O[C@@H]6C(O[C@H]7CC[C@H](CC(=O)C[C@@H]8[C@@H](OC)[C@@H](C[C@H](O)COC(=O)Nc9ccc(Cl)cc9)O[C@H]8C[C@H]8O[C@@H](CC[C@@H]1O2)C[C@@H](C)C8=C)O[C@@H]7[C@@H]6O3)[C@H]5O4 | 22 | 8.6 | 0.003 | 0.065 | 1.3 |
| C=C1C[C@@H]2CC[C@@]34C[C@@H]5O[C@@H]6C(O[C@H]7CC[C@H](CC(=O)C[C@@H]8[C@@H](OC)[C@@H](C[C@H](O)CS(=O)(=O)c9ccc(OC)cc9)O[C@H]8C[C@H]8O[C@@H](CC[C@@H]1O2)C[C@@H](C)C8=C)O[C@@H]7[C@@H]6O3)[C@H]5O4 | 10 | 3.4 | 0.003 | 0.03 | 0.74 |
| C=C1C[C@@H]2CC[C@@]34C[C@@H]5O[C@@H]6C(O[C@H]7CC[C@H](CC(=O)C[C@@H]8[C@@H](OC)[C@@H](C[C@H](O)CN9CCCCC9)O[C@H]8C[C@H]8O[C@@H](CC[C@@H]1O2)C[C@@H](C)C8=C)O[C@@H]7[C@@H]6O3)[C@H]5O4 | 10 | 17 | 0.001 | 0.01 | 0.47 |
| C=C1C[C@@H]2CC[C@@]34C[C@@H]5O[C@@H]6C(O[C@H]7CC[C@H](CC(=O)C[C@@H]8[C@@H](OC)[C@@H](C[C@H](O)CNC(=O)c9cc(OC)c(OC)c(OC)c9)O[C@H]8C[C@H]8O[C@@H](CC[C@@H]1O2)C[C@@H](C)C8=C)O[C@@H]7[C@@H]6O3)[C@H]5O4 | 5 | 20 | 0.002 | 0.01 | 0.72 |
